Measurements: ChEMBL document CHEMBL2390903, “Anti-tubercular agents. Part 7: a new class of diarylpyrrole-oxazolidinone conjugates as antimycobacterial agents” (Eur J Med Chem, 2013)
≈ marks a conversion by molar mass, not a printed value.

Test system: Mycobacterium tuberculosis
Test: Antitubercular activity against rifampicin-resistant Mycobacterium tuberculosis assessed as growth inhibition after 2 to 3 weeks by broth microdilution method
Format: functional
Summary of the method: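 Primary screen of all compounds against H37Rv at a single concentration in triplicate by microplate dilution. Actives then went to MIC determination by broth microdilution against H37Rv, rifampicin-resistant and XDR-1 isolates. Plates incubated 2–3 weeks at 37 °C in a CO2 incubator. MIC read visually as absence of growth turbidity. Rifampicin and linezolid served as reference drugs.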

Compound	MIC [µg/mL]
CO[C@H]1/C=C/O[C@@]2(C)Oc3c(C)c(O)c4c(O)c(c(/C=N/N5CCN(C)CC5)c(O)c4c3C2=O)NC(=O)/C(C)=C\C=C\[C@H](C)[C@H](O)[C@@H](C)[C@@H](O)[C@@H](C)[C@H](OC(C)=O)[C@@H]1C [RIFAMPIN]	> 128
Cc1cccc(-c2cn(C[C@H]3CN(c4ccc(N5CCN(Cc6cc(-c7ccccc7C)n(-c7ccc(F)cc7)c6C)CC5)c(F)c4)C(=O)O3)nn2)c1	> 16
CC(=O)NC[C@H]1CN(c2ccc(N3CCN(Cc4cc(-c5ccc(C(C)C)cc5)n(-c5ccc(F)cc5F)c4C)CC3)c(F)c2)C(=O)O1	4 (≈ 6.06 µM)
Cc1c(CN2CCN(c3ccc(N4C[C@H](Cn5cc(-c6cncn6C)nn5)OC4=O)cc3F)CC2)cc(-c2ccc(F)cc2F)n1-c1ccc(F)cc1	8 (≈ 11 µM)
Cc1c(CN2CCN(c3ccc(N4C[C@H](Cn5cc(-c6ccccn6)nn5)OC4=O)cc3F)CC2)cc(-c2ccc(Cl)c(F)c2)n1-c1ccc(OC(F)(F)F)cc1	4 (≈ 4.97 µM)
Cc1ccc(-c2cc(CN3CCN(c4ccc(N5C[C@H](Cn6cc(-c7ccccc7)nn6)OC5=O)cc4F)CC3)c(C)n2-c2ccc(Cl)c(Cl)c2)cc1	> 16
Cc1ccc(-c2cc(CN3CCN(c4ccc(N5C[C@H](Cn6cc(-c7ccccn7)nn6)OC5=O)cc4F)CC3)c(C)n2-c2ccc(Cl)c(Cl)c2)cc1	4 (≈ 5.32 µM)
CC(=O)NC[C@H]1CN(c2ccc(N3CCN(Cc4cc(-c5cccc(Cl)c5)n(-c5ccccc5F)c4C)CC3)c(F)c2)C(=O)O1	8 (≈ 12.6 µM)
Cc1c(CN2CCN(c3ccc(N4C[C@H](Cn5cc(-c6ccccc6)nn5)OC4=O)cc3F)CC2)cc(-c2ccc(Cl)c(F)c2)n1-c1ccc(OC(F)(F)F)cc1	> 16
Cc1c(CN2CCN(c3ccc(N4C[C@H](Cn5cc(-c6ccccc6)nn5)OC4=O)cc3F)CC2)cc(-c2cccc(Cl)c2)n1-c1ccccc1F	> 16
Cc1c(CN2CCN(c3ccc(N4C[C@H](Cn5cc(-c6cncn6C)nn5)OC4=O)cc3F)CC2)cc(-c2ccc(C(C)C)cc2)n1-c1ccc(F)cc1F	8 (≈ 10.7 µM)
Cc1ccccc1-c1cc(CN2CCN(c3ccc(N4C[C@H](Cn5cc(-c6ccccn6)nn5)OC4=O)cc3F)CC2)c(C)n1-c1ccc(F)c(F)c1	4 (≈ 5.56 µM)
CC(=O)NC[C@H]1CN(c2ccc(N3CCN(Cc4cc(-c5ccc(F)cc5F)n(-c5cc(F)ccc5Br)c4C)CC3)c(F)c2)C(=O)O1	8 (≈ 11.2 µM)
CC(=O)NC[C@H]1CN(c2ccc(N3CCOCC3)c(F)c2)C(=O)O1 [LINEZOLID]	2 (≈ 5.93 µM)
Cc1c(CN2CCN(c3ccc(N4C[C@H](Cn5cc(-c6ccccn6)nn5)OC4=O)cc3F)CC2)cc(-c2ccc(F)cc2F)n1-c1ccc(F)cc1	8 (≈ 11.1 µM)
Cc1c(CN2CCN(c3ccc(N4C[C@H](Cn5cc(-c6ccccc6)nn5)OC4=O)cc3F)CC2)cc(-c2ccc(F)cc2F)n1-c1cc(F)ccc1Br	> 16
Cc1ccccc1-c1cc(CN2CCN(c3ccc(N4C[C@H](Cn5cc(-c6cncn6C)nn5)OC4=O)cc3F)CC2)c(C)n1-c1ccc(F)cc1	4 (≈ 5.68 µM)
Cc1ccccc1-c1cc(CN2CCN(c3ccc(N4C[C@H](Cn5cc(-c6cncn6C)nn5)OC4=O)cc3F)CC2)c(C)n1-c1ccc(F)c(F)c1	8 (≈ 11.1 µM)
